What was measured:
Acetylcholinesterase [1] = target: T1, Acetylcholinesterase (Homo sapiens, UniProt P22303); test: Inhibition of human recombinant AChE preincubated for 20 mins before substrate addition by Ellman's method
Homo sapiens = species on record: Homo sapiens; test: Selectivity ratio of IC50 for human BuChE to human recombinant AChE
Procedure, shortened: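 Ellman assay in 0.1 M potassium phosphate pH 8.0 with 340 µM DTNB, enzyme at 0.02 unit/mL: human recombinant AChE with 550 µM acetylthiocholine, serum-derived human BuChE with 550 µM butyrylthiocholine. Compounds preincubated with enzyme 20 min at 37 °C. IC50 from five-point curves run in triplicate, mean of two experiments. Ratio = IC50 BuChE / IC50 AChE.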

Cholinesterase = Cholinesterase (Homo sapiens, UniProt P06276); test: Inhibition of human BuChE preincubated for 20 mins before substrate addition by Ellman's method
Procedure, shortened: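 Ellman assay using BuChE from human serum at 0.02 unit/mL in 0.1 M potassium phosphate pH 8.0 with 340 µM DTNB. Compound and enzyme preincubated 20 min at 37 °C, then 550 µM butyrylthiocholine iodide added. Blank lacks enzyme. Five concentrations chosen to give 20–80% inhibition, each in triplicate. IC50 read graphically from log concentration vs % inhibition. Mean of two independent measurements.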

Acetylcholinesterase [2] = target: T1, Acetylcholinesterase; test: Inhibition of human recombinant AChE-induced amyloid beta (1-40) aggregation at 100 uM by thioflavin T fluorescence assay
Procedure, shortened: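 Abeta40, lyophilised from HFIP and dissolved in DMSO, held at final 230 µM. Co-incubated with human recombinant AChE at final 2.30 µM (Abeta:AChE 100:1), with or without inhibitor at final 100 µM. Incubation 24 h at room temperature in 0.215 M sodium phosphate pH 8.0, run in duplicate. ThT read in glycine–NaOH pH 8.5 at ex 446/em 490 nm, subtracting ThT and AChE background. % inhibition = 100 − (IFi/IFo × 100).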

[3] = Inhibition of amyloid beta (1-42) self-aggregation at 10 uM after 24 hrs by thioflavin T-based fluorometric assay
Procedure, shortened: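 Abeta42 from stable 500 µM stock, incubated at final 50 µM in 10 mM phosphate buffer pH 8.0 with 10 mM NaCl, 30 °C for 24 h, with or without compound at 10 µM. Diluted into 50 mM glycine–NaOH pH 8.5 with 1.5 µM thioflavin T. Fluorescence read by 300 s scan at ex 446/em 490 nm, plateau values averaged after ThT background subtraction. % inhibition taken from ± inhibitor intensity ratio.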

Acetylcholinesterase [4] = target: T1, Acetylcholinesterase; test: Inhibition of human recombinant AChE-mediated hydrolysis of acetylcholine by Lineweaver-Burke plot analysis
Procedure, shortened: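 Steady-state kinetics on human recombinant AChE with acetylthiocholine as substrate at low concentrations (0.60–0.06 mM) and inhibitor at increasing concentrations (range 0–50 nM). Initial velocities were plotted as 1/v versus 1/[ATCh]. Plots were fitted by weighted least squares, taking the variance of v as a constant percentage of v, to estimate the competitive inhibition constant Ki.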

Chain of Cholinesterase (P06276 whole entry): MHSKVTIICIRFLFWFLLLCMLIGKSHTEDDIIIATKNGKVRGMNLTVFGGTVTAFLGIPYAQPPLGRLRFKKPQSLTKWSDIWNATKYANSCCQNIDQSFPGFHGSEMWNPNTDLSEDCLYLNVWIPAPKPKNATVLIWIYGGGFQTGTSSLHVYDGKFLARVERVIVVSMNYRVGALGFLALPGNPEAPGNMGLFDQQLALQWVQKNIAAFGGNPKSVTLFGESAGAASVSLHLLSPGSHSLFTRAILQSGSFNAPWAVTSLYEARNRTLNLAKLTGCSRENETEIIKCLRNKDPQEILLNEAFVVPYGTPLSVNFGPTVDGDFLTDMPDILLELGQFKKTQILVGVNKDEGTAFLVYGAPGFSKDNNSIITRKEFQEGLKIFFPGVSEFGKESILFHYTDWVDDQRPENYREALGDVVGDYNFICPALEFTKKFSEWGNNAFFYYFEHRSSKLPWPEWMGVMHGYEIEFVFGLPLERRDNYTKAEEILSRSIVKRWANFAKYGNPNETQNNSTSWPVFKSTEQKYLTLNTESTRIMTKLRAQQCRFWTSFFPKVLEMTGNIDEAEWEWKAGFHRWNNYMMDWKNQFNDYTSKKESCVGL
T1 sequence (P22303 whole entry): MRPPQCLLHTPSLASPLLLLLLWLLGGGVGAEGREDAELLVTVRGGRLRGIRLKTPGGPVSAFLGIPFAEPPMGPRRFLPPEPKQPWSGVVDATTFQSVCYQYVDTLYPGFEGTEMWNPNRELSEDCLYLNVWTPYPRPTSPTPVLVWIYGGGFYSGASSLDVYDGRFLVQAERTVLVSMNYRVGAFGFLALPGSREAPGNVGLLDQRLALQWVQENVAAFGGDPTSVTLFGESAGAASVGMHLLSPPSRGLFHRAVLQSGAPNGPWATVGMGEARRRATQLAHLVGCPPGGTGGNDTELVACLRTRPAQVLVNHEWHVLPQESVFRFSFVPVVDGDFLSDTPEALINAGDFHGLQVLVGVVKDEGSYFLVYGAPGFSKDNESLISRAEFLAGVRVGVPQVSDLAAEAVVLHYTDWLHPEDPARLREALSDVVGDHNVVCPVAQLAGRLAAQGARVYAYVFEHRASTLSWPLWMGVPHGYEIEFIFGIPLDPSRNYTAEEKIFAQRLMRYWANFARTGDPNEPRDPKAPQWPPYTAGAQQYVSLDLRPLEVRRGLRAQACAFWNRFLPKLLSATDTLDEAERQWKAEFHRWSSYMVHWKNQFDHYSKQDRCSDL

Compound | IC50 (Acetylcholinesterase [1]) | Ratio IC50 (Homo sapiens) | IC50 (Cholinesterase) | inhibition (Acetylcholinesterase [2]) | inhibition [3] | Ki (Acetylcholinesterase [4])
CCN(CC)CCCCOc1ccc2c(c1)C/C(=C\c1ccc(CN(C)Cc3ccccc3)cc1)C2=O | 3.95 µM | 5.8 | 22.9 µM |  |  | 
CN(Cc1ccccc1)Cc1ccc(/C=C2\Cc3ccc(OCCCCN4CCOCC4)cc3C2=O)cc1 | 0.89 µM | 112 | 99.8 µM |  |  | 
CCN(CC)CCCCOc1ccc2c(c1)C(=O)/C(=C/c1ccc(CN(C)Cc3ccccc3)cc1)C2 | 0.89 µM | 3.95 | 3.52 µM |  |  | 
COc1ccc2c(c1)C/C(=C\c1ccc(CN(C)Cc3ccccc3)cc1)C2=O | 28.7 µM | 0.73 | 21.1 µM |  |  | 
COc1cc2c(cc1OC)C(=O)/C(=C/c1ccc(CN(C)Cc3ccccc3)cc1)CC2 | 0.18 µM | 404 | 72.8 µM |  |  | 
CCN(CC)CCCCCCOc1ccc2c(c1)C(=O)/C(=C/c1ccc(CN(C)Cc3ccccc3)cc1)C2 | 0.38 µM | 53.9 | 20.5 µM |  |  | 
CN(Cc1ccccc1)Cc1ccc(/C=C2\Cc3ccc(OCCCCCN4CCCCC4)cc3C2=O)cc1 | 0.2 µM | 38.5 | 7.7 µM | 46.8% | 27.9% | 
CN(Cc1ccccc1)Cc1ccc(/C=C2\Cc3ccccc3C2=O)cc1 | 11.7 µM | 2.55 | 29.9 µM |  |  | 
COc1cc2c(cc1OC)C(=O)/C(=C/c1ccc(CN(C)Cc3ccccc3)cc1)C2 | 1.14 µM | 126 | 144 µM |  |  | 
CCN(Cc1ccccc1)Cc1ccc(/C=C2\Cc3ccc(OC)cc3C2=O)cc1 | 4.93 µM | 19.9 | 98.1 µM |  |  | 
COc1cc2c(cc1OC)C(=O)C(CC1CCN(Cc3ccccc3)CC1)C2 (stereo not given) |  |  |  |  | < 5% | 
CCN(CC)CCCCCOc1ccc2c(c1)CC/C(=C\c1ccc(CN(C)Cc3ccccc3)cc1)C2=O | 0.056 µM | 144 | 8.05 µM | 42.9% | 26.4% | 
CCN(CC)CCCCCOc1ccc2c(c1)C(=O)/C(=C/c1ccc(CN(C)Cc3ccccc3)cc1)C2 | 0.19 µM | 14.2 | 2.7 µM | 29.7% | 27.7% | 
COc1ccc2c(c1)C(=O)/C(=C/c1ccc(CN(C)Cc3ccccc3)cc1)CC2 | 5.38 µM | 25.1 | 135 µM |  |  | 
CCN(CC)CCCOc1ccc2c(c1)C(=O)/C(=C/c1ccc(CN(C)Cc3ccccc3)cc1)C2 | 1.32 µM | 9.01 | 11.9 µM |  |  | 
CN(Cc1ccccc1)Cc1ccc(/C=C2\Cc3ccc(OCCCCN4CCCCC4)cc3C2=O)cc1 | 0.18 µM | 55.5 | 10 µM |  |  | 
CN(Cc1ccccc1)Cc1ccc(/C=C2\CCc3cc(OCCCCCN4CCCCC4)ccc3C2=O)cc1 | 0.052 µM | 96.3 | 5.01 µM | 48.3% | 26.9% | 0.0611 µM
COc1cc2cc(-c3ccc(CN(C)Cc4ccccc4)cc3)c(=O)oc2cc1OC |  | 1110 |  |  | < 5% | 
CCN(CC)CCOc1ccc2c(c1)C(=O)/C(=C/c1ccc(CN(C)Cc3ccccc3)cc1)C2 | 1.53 µM | 7.77 | 11.9 µM |  |  | 
COc1ccc2c(c1)CC/C(=C\c1ccc(CN(C)Cc3ccccc3)cc1)C2=O | 0.11 µM | 820 | 90.3 µM |  |  | 
COc1ccc2c(c1)C(=O)/C(=C/c1ccc(CN(C)Cc3ccccc3)cc1)C2 | 0.63 µM | 12.6 | 7.93 µM | < 5% | < 5% | 
CCN(CC)CCCOc1ccc2c(c1)C/C(=C\c1ccc(CN(C)Cc3ccccc3)cc1)C2=O | 1.61 µM | 7.08 | 11.4 µM |  |  | 
CCN(CC)CCOc1ccc2c(c1)C/C(=C\c1ccc(CN(C)Cc3ccccc3)cc1)C2=O | 2.9 µM | 7.76 | 22.5 µM |  |  | 
CCN(CC)CCCCCCCOc1ccc2c(c1)C(=O)/C(=C/c1ccc(CN(C)Cc3ccccc3)cc1)C2 | 0.51 µM | 64.7 | 33 µM |  |  | 
